Rows were chosen to be rich in hits. Some 2.5% of all compounds tested hit in one or more screens of this group.
DENV2 CPE – inhibitors of DENV2 cytopathic effect; 1.7% of 350,000 active; DENV2-infected cells, cytopathic effect rescue, plate reader; AID 651640; CPE inhibition, % at 9.99 µM; in the data active means CPE inhibition above about 20%, passing the limit was not always enough; inconclusive means no clear call, values can overlap the other calls; tested in BHK-21 cells;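 further: 0% = median of neutral control wells and 100% = median of positive control wells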
E-selectin induc – induces E-selectin expression in human endothelial cells | activation, % at 7.58 µM | HUVEC E-selectin immunofluorescence imaging; normalized: neutral wells 0, TNF-alpha wells 100 | 0.37% of 260,000 active | AID 686992;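 active means mean E-selectin-positive cell signal at least 10% of the positive control, reached in at least 60% of replicates, without over 20% cell loss; inconclusive means no rule given, readout overlaps actives, possibly toxicity-flagged; inactive means the rest, including those meeting only one limit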
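Read-out: % PE-positive cells | Test system: HUVEC | Doses: One compound dose added by pin transfer | Buffer or medium: EGM-2 over gelatin coat | Signal: Immunofluorescence imaging | Benchmarks: TNF-alpha, DMSO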
PglD DTNB – inhibitors of Campylobacter jejuni PglD acetyltransferase; purified PglD enzyme, DTNB colorimetric CoA detection; inhibition, % at 12.5 µM; 0.098% of 360,000 active; in the data active means inhibition above about 16%, passing the limit was not always enough; inconclusive means no clear call, values can overlap the other calls
SIRT5 block – blocks human SIRT5 desuccinylation of peptide | 1.1% of 330,000 active | AID 652115 | Purified SirT5, succinyl-peptide AMC, trypsin-coupled fluorescence | Q9NXA8 | inhibition, % at 15 µM; in the data active means inhibition above about 15%; inconclusive means no clear call, values can overlap the other calls
ERAP1 HTS inh – inhibitors of human ERAP1 aminopeptidase | Q9NZ08 | recombinant ERAP1, Leu-AMC fluorescence, 60 min | inhibition, % at 10.7 µM | 0.15% of 340,000 active | AID 652197;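 active means mean replicate inhibition of at least 30%, or all replicates individually reaching that 30% level; inactive means mean below 30% and not every replicate reaching it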;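 further: 0% = neutral control wells and 100% = L-leucinethiol positive control wells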
* marks the source's active call; other numbers are inactive results; ? = inconclusive; · = not tested or not shown.

SMILES	DENV2 CPE	E-selectin induc	PglD DTNB	SIRT5 block	ERAP1 HTS inh
CC(=O)NC[C@H]1[C@@H](c2ccc(-c3cccnc3)cc2)[C@H](CO)N1C(=O)C1CC1	28.2*	-0.1	0.5	4.3	-0.9
O=C1C=C(c2c(O)ccc3ccccc23)c2ccccc2C1=O	-1.7	-0.2	·	·	4.2
C[C@@H]1CN([C@@H](C)CO)C(=O)c2cccc(NC(=O)c3cnccn3)c2O[C@@H]1CN(C)Cc1ccc2c(c1)OCO2	-4.4	-13.8	1.5	1.5	7.9
CCC(=O)Nc1ccc2c(c1)C(=O)N(C)C[C@@H](OC)[C@@H](C)CN(Cc1ccccc1)[C@H](C)CO2	4.7	0.3	-0.5	0.0	-0.6
O=C(N[C@@H]1CC[C@H](CCNC(=O)C2CCCCC2)O[C@@H]1CO)c1ccccn1	148.8*	0.0	-3.5	1.3	-1.8
CNC[C@@H]1Oc2c(NC(=O)Nc3ccc(F)cc3)cccc2C(=O)N([C@H](C)CO)C[C@H]1C	-3.2	131.0*	1.4	-1.9	-8.0
C[C@H]1CN([C@@H](C)CO)S(=O)(=O)c2ccc(C#Cc3ccncc3)cc2O[C@@H]1CN(C)C	10.0	-0.1	1.1	1.7	1.6
O=C(Nc1ccnn1C1CCN(Cc2ccc(OC(F)F)cc2)CC1)C1CCCC1	?	·	-1.9	19.2*	1.5
COc1ccc(C(NC(=O)C2CCN(CCCc3ccccc3)CC2)c2ccccn2)cc1 (stereo unspecified)	·	·	4.3	·	·
C[C@H](CO)N1C[C@H](C)[C@@H](CN(C)C(=O)Nc2ccccc2)Oc2ccc(NS(=O)(=O)c3ccc(F)cc3)cc2C1=O	1.7	0.7	-1.4	4.2	-1.5
CCOC(=O)c1c(-c2ccc(C)cc2)csc1NC(=O)CCN1CC(C)OC(C)C1 (stereo unspecified)	1.9	-0.2	2.1	20.0*	-4.5
COCC(=O)Nc1ccc2c(c1)OC[C@H](C)N(Cc1ccccc1OC)C[C@H](C)[C@@H](OC)CN(C)C2=O	21.6*	-0.2	·	-1.2	-2.1
CC(=O)OCCCN(C)CC/C=C1/c2ccccc2CSc2ccccc21	43.4*	·	·	-6.0	-3.7
COc1ccc(NC(=O)C2CCN(S(=O)(=O)c3cccc4cccnc34)CC2)cc1OC	-6.0	·	1.7	·	·
Nc1c(-c2ccccc2)nc2ncccn12	27.7*	-0.3	·	-0.4	-2.0
O=c1cc(-c2cccc(F)c2)[nH]c2ccccc12	36.0*	1.5	-2.6	1.7	0.7
CN1C(=O)c2cc(NC(=O)NC3CCCC3)ccc2OC[C@H]2O[C@H](CC(=O)NC3CCC3)CC[C@@H]21	61.4*	-0.1	3.0	-5.9	0.4
CCC(=O)Nc1ccc2c(c1)OC[C@@H](C)N(Cc1cccnc1)C[C@H](C)[C@@H](OC)CN(C)C2=O	47.7*	0.0	3.8	-2.1	-5.9
COc1cccc(S(=O)(=O)N(C)C[C@@H]2Oc3ncc(-c4cc5ccccc5o4)cc3C(=O)N([C@H](C)CO)C[C@@H]2C)c1	-9.4	0.3	1.2	-0.9	2.1
OC[C@@H]1[C@H](c2ccc(-c3ccccc3)cc2)[C@@H]2CN(Cc3ccccn3)CCCCN12	-5.4	-0.4	7.7	-3.8	2.1
CC1(C(=O)NS(=O)(=O)c2cccc(OC(F)F)c2)CCN1C(=O)c1ccccc1CCc1ccccc1 (stereo unspecified)	-1.9	0.4	-3.4	-0.4	12.5
Cc1nn(Cc2ccccc2Cl)c(C)c1NC(=O)CCCn1nc(C)c([N+](=O)[O-])c1C	·	·	3.6	·	·
COc1ccc(CN2CCN(C(=O)c3ccco3)CC2)cc1OCc1ccccc1	·	·	-4.8	·	·
C[C@@H]1CN([C@@H](C)CO)C(=O)c2cc(NS(=O)(=O)c3ccccc3)ccc2O[C@@H]1CN(C)C(=O)Nc1cccc2ccccc12	-2.4	0.0	5.2	-1.1	-1.4
O=C(NC1CCCCC1)C1CCC(=O)N(C2CC2)C1 (stereo unspecified)	-8.7	·	2.4	7.6	0.7
C[C@@H]1CN([C@H](C)CO)C(=O)c2cc(N(C)C)ccc2O[C@@H](C)CCCCO[C@@H]1CN(C)CC1CCCCC1	9.1	0.0	0.0	8.8	4.1
CCCOC1CCCN(C(=O)c2cc(COc3c(F)cccc3F)on2)C1 (stereo unspecified)	-4.4	-0.4	1.9	-1.0	0.3
COc1cccc(C(=O)N2C(C(C)C)COc3cc(Br)ccc3S2(=O)=O)c1 (stereo unspecified)	12.0	·	3.1	-4.3	0.0
Clc1ccc(-c2csc(=Nc3cccnc3)n2CCCn2ccnc2)cc1Cl	-1.4	·	·	-2.3	0.6
CCC(=O)N1CCCCN2[C@H](CO)[C@H](c3ccc(-c4cccc(C#N)c4)cc3)[C@@H]2C1	-3.4	0.5	-13.0	20.7*	-0.2

Screening data as filed in PubChem.
